Source: PubChem (several laboratories)
Most compounds without a hit are left out; they make up all but 1.8% or so of the library.
HTRA1 inh: HTRA1 (human) protease inhibition; recombinant HTRA1, FP-rhodamine activity-based probe, fluorescence polarization; inhibition, % at 5.96 µM; Q92743; actives 0.5% (n = 340,000); in the data active = inhibition above about 36%;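 also: 0% = enzyme with DMSO and 100% = wells lacking enzyme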
mABHD4 FP: inhibitors of mouse ABHD4. purified mABHD4, FP-Rh probe fluorescence polarization. inhibition, % at 8.92 µM. Q8VD66. actives 0.54% (n = 370,000);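 active = inhibition exceeding the mean over every tested compound plus 3 SD, cut at about 30% in these data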;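 also: 0% = plate median of compound wells and 100% = S159A mutant with DMSO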
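Doses – 8.92 µM, single dose · Material – wild-type mouse ABHD4 protein · Replication – single well per compound (singlicate) · Measure – percent inhibition of probe binding, normalized to plate controls · Schedule – 45 min compound pre-incubation plus 60 min probe step, 25 °C · Detection – fluorescence polarization with parallel and perpendicular emission, 525/598 nm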
ARNT-TACC3 inh: ARNT/TACC3 interaction disruption; Q9Y6A5; AlphaScreen His-ARNT PAS-B/GST-TACC3 binding, luminescence; TACC3 fragment carries E629A point mutation; inhibition, % at 9.99 µM; actives 0.66% (n = 390,000); AID 623870;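 active = mean inhibition of replicates at least 50% and at least half of replicates each reaching 50%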;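 also: 0% = complete ARNT plus TACC3 wells and 100% = ARNT alone without TACC3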
SIAE primary: human SIAE inhibition, primary screen. actives 0.69% (n = 370,000). inhibition, % at 9.66 µM. Q9HAT2. AID 1053197. SIAE FP-Rh probe binding, fluorescence polarization;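 active = inhibition above a cutoff: mean of compounds within the control limits plus 3 SD of those, cut at about 17% in these data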;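 also: 0% = plate median of compound wells and 100% = probe without SIAE protein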
Target sequence (Q9HAT2 whole entry, looked up): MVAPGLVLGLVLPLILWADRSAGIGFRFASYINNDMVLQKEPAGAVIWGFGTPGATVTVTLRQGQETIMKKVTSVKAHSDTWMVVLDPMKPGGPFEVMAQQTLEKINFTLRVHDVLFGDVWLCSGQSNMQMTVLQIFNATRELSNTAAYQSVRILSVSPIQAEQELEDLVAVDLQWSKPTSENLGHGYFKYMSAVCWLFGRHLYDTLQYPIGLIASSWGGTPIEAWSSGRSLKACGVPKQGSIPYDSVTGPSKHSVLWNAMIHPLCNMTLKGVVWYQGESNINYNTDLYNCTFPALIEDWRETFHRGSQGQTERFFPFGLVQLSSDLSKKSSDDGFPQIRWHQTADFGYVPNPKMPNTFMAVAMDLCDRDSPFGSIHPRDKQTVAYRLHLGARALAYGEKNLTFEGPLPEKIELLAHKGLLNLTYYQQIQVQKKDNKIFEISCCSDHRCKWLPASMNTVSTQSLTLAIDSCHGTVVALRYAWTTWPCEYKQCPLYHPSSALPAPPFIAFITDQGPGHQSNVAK
TCR CD3 inh: inhibitors of human TCR-CD3 interaction; TAMRA-labeled TCR probe fluorescence, biochemical; inhibition, % at 9.4 µM; actives 0.37% (n = 360,000); AID 651800;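 also: recombinant mutant TCR 2C K166C tagged with TAMRA read by polarization; 0% = receptor in buffer alone and 100% = receptor with positive control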
BSA probe FL: counter-screen for TCR-CD3 interaction inhibitors: BSA probe; shares compounds with TCR CD3 inh; TAMRA-labeled BSA probe fluorescence counterscreen; inhibition, % at 9.4 µM; actives 10% (n = 1,200); AID 652035; in the data active = inhibition above about 23%;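 also: 0% = buffer low control and 100% = reference high control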
TCR-CD3 conf: confirmation of human TCR-CD3 interaction inhibitors; shares compounds with TCR CD3 inh; TAMRA-labeled TCR probe fluorescence binding assay; inhibition, % at 9.4 µM; actives 48% (n = 1,200); AID 652036
mABHD4 conf: confirmation of mouse ABHD4 inhibitors; shares compounds with mABHD4 FP; purified mABHD4, FP-Rh probe fluorescence polarization; inhibition, % at 8.92 µM; actives 55% (n = 1,800); AID 720658;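 active = mean inhibition across replicates above the hit cutoff set in the primary screen, cut at about 30% in these data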;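 also: 0% = wild-type ABHD4 with DMSO and 100% = catalytically dead S159A mutant with DMSO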
SIAE confirm: confirmation of human SIAE inhibitors | shares compounds with SIAE primary | SIAE FP-Rh activity-based probe, fluorescence polarization | inhibition, % at 9.66 µM | actives 13% (n = 2,300) | AID 1117263;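 active = mean inhibition of the replicates above the hit cutoff set in the primary screen, cut at about 17% in these data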;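 also: 0% = SIAE with DMSO and probe and 100% = probe without SIAE; inhibitors lower polarization as more probe stays unbound to SIAE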
* = called active by the depositor; . = no result given. Rule as the data show it, unless noted: active = inhibition above about 19%; inactive = the rest.

SMILES	HTRA1 inh	mABHD4 FP	ARNT-TACC3 inh	SIAE primary	TCR CD3 inh	BSA probe FL	TCR-CD3 conf	mABHD4 conf	SIAE confirm
Cc1ccc2oc(=O)c(/C=C(\O)C(C)(C)C)nc2c1	1	21	7	6	1	.	.	.	.
CC(C)(C)[S@@](=O)N1Cc2cc(C(=O)NCc3ccccc3F)nc(-c3cccc(-c4cncnc4)c3)c2[C@H]1CCO	.	.	-6	.	.	.	.	.	.
O=C(C[C@H]1C[C@H]2c3cc(NC(=O)C4CCC4)ccc3O[C@H]2[C@@H](CO)O1)NCc1ccccc1	.	.	-11	.	.	.	.	.	.
O=c1c(O)c(-c2cc(O)c(O)c(O)c2)oc2cc(O)cc(O)c12	17	42*	45	56*	29*	-9	45*	48*	.
O=C(CSc1nnc(-c2ccco2)c(-c2ccco2)n1)c1ccccc1	27	46*	1	10	35*	-16	19*	17	.
O=[N+]([O-])c1cc([N+](=O)[O-])c2nonc2c1Nc1ccc(O)cc1	33	46*	13	21*	43*	0	5	10	2
CC(C)NC(=O)Nc1ccc2c(c1)C(=O)N([C@@H](C)CO)C[C@H](C)[C@@H](CN(C)Cc1ccc(C(=O)Nc3ccccc3N)cc1)O2	.	.	-3	.	.	.	.	.	.
CCCOc1ccc(/C=N/NC(=S)Nc2ccccc2[N+](=O)[O-])c(O)c1	.	39*	.	13	27*	-12	8	36*	.
O=C1C=CC(=O)c2c(O)c(N3CCN(CCOCCO)CC3)c(Br)c(O)c21	31	46*	17	24*	75*	1	48*	72*	15
CCN1C(=O)/C(=C2\SC(=S)N(NC(=O)c3ccccc3O)C2=O)c2ccccc21	28	31*	65*	19*	31*	-9	15	73*	26*
CCCC(=O)Nc1ccc2c(c1)OC[C@@H](C)N(Cc1nccs1)C[C@@H](C)[C@H](OC)CN(C)C2=O	.	.	-8	.	.	.	.	.	.
Cc1onc(-c2ccccc2Cl)c1C(=O)NCc1ccc2c(c1)cc(C)n2C	24	30*	-2	13	34*	8	4	19	.
CCOc1ccc(NC(=O)NNC(=O)c2ccc3ccccc3c2O)cc1	18	28	-8	21*	32*	-8	23*	.	2
CC(NC(=O)Nc1ccc(O)cc1)(C(F)(F)F)C(F)(F)F	32	66*	24	26*	54*	4	0	2	-3
C/C(=N\NC(=O)COc1cccc(C)c1)c1ccc2ccccc2c1O	13	49*	-1	-3	28*	-14	16	46*	.
CCOC(=O)/C(C#N)=N/Nc1c(C)n(C)n(-c2ccccc2)c1=O	.	0	.	4	-6	.	.	.	.
CCC1=NN(C(=O)c2cccc([N+](=O)[O-])c2)C(O)(c2ccc(C)cc2)C1 (configuration not stated)	24	-3	-1	3	30*	-8	28*	.	.
CCCc1ccc(-c2cc(NC(=O)Cc3c(C)[nH]c4ccccc34)ccc2Nc2cccnc2)cc1	.	25	.	9	-3	.	.	.	.
CCCNC(=O)N[C@H]1CC[C@H](CC(=O)N2CCN(C)CC2)O[C@H]1CO	.	.	1	.	.	.	.	.	.
[O-][n+]1c2ccccc2[n+]([O-])c2cc(O)ccc21	28	31*	9	10	21*	10	22*	35*	.
C/C(=N\NC(=O)c1cc(O)ccc1O)c1cccc(NC(=O)c2cccc(Cl)c2)c1	2	54*	5	33*	43*	-13	15	36*	20*
COc1ccc(NC(=O)CSc2nc(N)c(C(=O)Nc3ccc(N(C)C)cc3)s2)cc1	1	.	5	.	.	.	.	.	.
C[C@@H]1CN([C@H](C)CO)S(=O)(=O)c2ccc(-c3cncnc3)cc2O[C@H]1CN(C)Cc1ccncc1	.	.	2	.	.	.	.	.	.
Cc1ccccc1NC(=S)N/N=C/c1ccc(O)cc1O	35	34*	58*	14	20*	-16	7	11	.
Cc1ccccc1C(=O)Nc1ccccc1	0	-1	-1	2	3	.	.	.	.
